Results as given in ChEMBL document CHEMBL4316658, “Structure and Absolute Configuration of Abietane Diterpenoids from Salvia clinopodioides: Antioxidant, Antiprotozoal, and Antipropulsive Activities” (J Nat Prod, 2019).
Counter-ions that a name gives are not always drawn.

What was measured:
[1] = Antioxidant activity assessed as DPPH radical scavenging activity measured after 30 mins; type: functional
Method in brief: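 Test compound solution (50 μL) mixed with 150 μL ethanolic DPPH, 100 μM final; 37 °C for 30 min; absorbance at 515 nm. Percent inhibition relative to a 100 μM DPPH ethanol blank.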

Brain [2] = assay: Antioxidant activity in Wistar rat brain homogenate assessed as inhibition of […] lipid peroxidation by measuring reduction in TBARS level preincubated for 30 mins followed by […] and measured after 1 hr; type: functional, tissue-based
Method in brief: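 Adult male Wistar rat whole brain homogenized 1/10 (w/v) in PBS pH 7.4. Spun 10 min at 800 rcf; supernatant set to 2.666 mg protein/mL. Supernatant with EDTA and compound in DMSO preincubated 30 min at 37 °C. FeSO4 added (10 μM final), then 1 h at 37 °C. TBA/TCA reagent added, heated 80 °C 30 min, A540 read. Calibrated against TMP standard curve; IC50 by linear regression.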

Giardia intestinalis = assay: Antiparasitic activity against Giardia intestinalis IMSS:0989:1 assessed as inhibition of parasitic growth treated for 48 hrs followed by compound washout and measured after 48 hrs by MTT/PMS dye based colorimetric method; type: functional, organism-based; conditions: Giardia duodenalis, IMSS:0989:1, 48 h
Method in brief: (§1)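 Axenic log-phase trophozoites in TYI-S-33 medium: E. histolytica HM1-IMSS with 10% heat-inactivated bovine serum (6 × 10^3 cells); G. lamblia IMSS:8909:1 with 10% calf serum and bovine bile (5 × 10^4 cells). Exposed 48 h at 37 °C to 2.5−200 μg/mL in DMSO, then subcultured drug-free 48 h. Counted by hemocytometer, confirmed by MTT/PMS formazan at 570 nm. Duplicates, ≥3 repeats; IC50 by probit regression.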

Brain [3] = assay: Potency index, ratio of BHT IC50 to test compound IC50 for antioxidant activity in Wistar rat brain homogenate assessed as inhibition of FeCl2-induced lipid peroxidation; type: functional, tissue-based
Brain [4] = assay: Potency index, ratio of quercetin IC50 to test compound IC50 for antioxidant activity in Wistar rat brain homogenate assessed as inhibition of FeCl2-induced lipid peroxidation; type: functional, tissue-based
Rattus norvegicus = assay: Antidiarrheal activity in po dosed Sprague-Dawley rat assessed as inhibition of charcoal-gum acacia-induced hyperperistalsis by measuring reduction in distance travelled by charcoal from pylorus to cecum pretreated for 20 mins followed by charcoal meal stimulation and measured after 30 mins; type: functional; conditions: read-out: ID50 (the source's name)
Entamoeba histolytica = assay: Antiparasitic activity against Entamoeba histolytica HM1-IMSS trophozoites assessed as inhibition of parasitic growth treated for 48 hrs followed by compound washout and measured after 48 hrs by MTT/PMS dye based colorimetric method; type: functional, organism-based; conditions: HM-1:IMSS; method in brief: as §1
[5] = Rattus norvegicus, Wistar, Brain, read-out: IC50

SMILES	IC50 (Brain [2]; [5])	IC50 (Giardia intestinalis)	ED50 (Rattus norvegicus)	IC50 (Entamoeba histolytica)	IC50 [1]	other results
CC(C)c1cc2c(c(O)c1O)[C@]13CCC[C@](C)([C@H](O)OC1=O)[C@@H]3CC2	5.9 µM	63 µM	4.1 µmol/kg	37.8 µM	–	IC50 ([1]; read-out: IC50): 24.8 µM; Ratio IC50 (Brain [3]): 5; Ratio IC50 (Brain [4]): 4
COc1c(C(C)C)cc2c(c1OC(C)=O)[C@]13CCC[C@](C)([C@H](OC(C)=O)OC1=O)[C@@H]3CC2	–	–	–	–	Not Active	IC50 (Brain [2]): Not Active
Cc1c(C)c2c(c(C)c1O)CC[C@@](C)(CCC[C@H](C)CCC[C@H](C)CCCC(C)C)O2 [ALPHA-TOCOPHEROL]	–	–	–	–	–	IC50 ([1]; read-out: IC50): 31.7 µM
CC(C)c1cc2c(c(O)c1O)[C@]13CCC[C@](C)(COC1=O)[C@@H]3CC2	2.7 µM	49 µM	5.5 µmol/kg	31.3 µM	–	IC50 ([1]; read-out: IC50): 29.9 µM; Ratio IC50 (Brain [3]): 2; Ratio IC50 (Brain [4]): 2
COc1c(C(C)C)cc2c(c1O)C[C@]13CCC[C@](C)(C(=O)O1)[C@@H]3CC2	40.9 µM	–	–	–	Not Active	–
COc1c(C(C)C)cc2c(c1O)[C@]13CCC[C@](C)([C@H](OC(C)=O)OC1=O)[C@@H]3CC2	–	46.4 µM	–	34.9 µM	Not Active	IC50 (Brain [2]): Not Active
CN(C)C(=O)C(CCN1CCC(O)(c2ccc(Cl)cc2)CC1)(c1ccccc1)c1ccccc1 [LOPERAMIDE HYDROCHLORIDE]	–	–	0.2 µmol/kg	–	–	–
CC(=O)Oc1c(C(C)C)cc2c(c1OC(C)=O)[C@]13CCC[C@](C)([C@H](OC(C)=O)OC1=O)[C@@H]3CC2	–	47.7 µM	2.7 µmol/kg	39.5 µM	Not Active	IC50 (Brain [2]): Not Active
COc1c(C(C)C)cc2c(c1O)[C@]13CCC[C@](C)([C@H](O)OC1=O)[C@@H]3CC2	–	67.1 µM	2.2 µmol/kg	43 µM	Not Active	IC50 (Brain [2]): Not Active
Cc1ncc([N+](=O)[O-])n1CCO [METRONIDAZOLE]	–	1.2 µM	–	0.2 µM	–	–
COC(=O)[C@]12CCC[C@](C)(C=O)[C@@H]1CCc1cc(C(C)C)c(OC)c(O)c12	19.2 µM	61.8 µM	–	48.5 µM	Not Active	–
CC[C@H]1CN2CCc3cc(OC)c(OC)cc3[C@@H]2C[C@@H]1C[C@H]1NCCc2cc(OC)c(OC)cc21 [EMETINE]	–	0.8 µM	–	–	–	–
O=c1c(O)c(-c2ccc(O)c(O)c2)oc2cc(O)cc(O)c12 [QUERCETIN]	–	–	1.1 µmol/kg	–	–	IC50 ([1]; read-out: IC50): 10.9 µM
Cc1cc(C(C)(C)C)c(O)c(C(C)(C)C)c1 [BUTYLATED HYDROXYTOLUENE]	1.2 µM	–	–	–	–	–
